The record followed here is ChEMBL document CHEMBL3785019, “Dihydropyrazole derivatives as telomerase inhibitors: Structure-based design, synthesis, SAR and anticancer evaluation in vitro and in vivo” (Eur J Med Chem, 2016).

Data set [1] in a line: Cytotoxicity against human PC3 cells after 48 hrs by MTT assay. The settings on record: Homo sapiens, PC-3, 48 h; read-out: IC50. In kind it is functional, cell-based, PC-3. The gist of the method:
(§1)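 Tumor cells in log phase in RPMI 1640 + 10% FBS, seeded at 3×10^4 cells mL-1 and incubated 24 h (37 °C, 5% CO2). Test samples added at pre-set concentrations (6 wells each), doxorubicin as reference; 48 h exposure. MTT (2.5 mg·mL-1 in PBS) added for 4 h, formazan dissolved in DMSO, A570 read.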

The subject of data set [2] is Bcap37. Kind of data set: Cytotoxicity against human Bcap37 cells after 48 hrs by MTT assay. The class given is functional, cell-based. The conditions noted are these: Homo sapiens, Bcap37, 48 h; read-out: IC50. The gist of the method:
as §1

Data set [3] can be described thus: Cytotoxicity against human MGC803 cells after 48 hrs by MTT assay. The conditions noted are these: Homo sapiens, MGC-803, 48 h; read-out: IC50. The class given is functional, cell-based, MGC-803. A digest of the protocol:
as §1

Data set [4] relates to HepG2. Nature of the data set: Cytotoxicity against human HepG2 cells after 48 hrs by MTT assay. In kind it is functional, cell-based. The conditions noted are these: Homo sapiens, HepG2, 48 h; read-out: IC50. The gist of the method:
as §1

A short description of data set [5]: Cytotoxicity against human GES-1 cells after 48 hrs by MTT assay. In kind it is cell-based. The settings on record: GES1, 48 h. A digest of the protocol: (§2)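 Human normal gastric mucosa GES-1 and liver L-02 cells; MTT assay; IC50 expressed in mM as mean of triplicate experiments.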
Data set [6] in a line: Cytotoxicity against human L02 cells after 48 hrs by MTT assay. In kind it is cell-based. The conditions noted are these: L02, 48 h. The gist of the method: as §2
The subject of data set [7] is CCRF S-180. Nature of the data set: Antitumor activity against mouse S180 cells xenografted in Kunming mouse assessed as tumor weight at 60 mg/kg/day, QD administered via oral gavage for 10 consecutive days (reference value: 1.98 +/- 0.22g). In kind it is functional. A digest of the protocol:
(§3)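 Kunming mice (20 ± 2 g) inoculated subcutaneously in right front armpit with seven-day-old ascites (0.2 ml, 2 × 10^6 cells). 24 h later randomized, 10 per group; oral gavage 60 mg/kg/day or normal saline (10 mL/kg) once daily for ten days. Sacrificed day 11; tumors and mice weighed. Inhibition rate = (Wcontrol − Wtreated)/Wcontrol × 100%.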

Data set [8] relates to CCRF S-180. Kind of data set: Antitumor activity against mouse S180 cells xenografted in Kunming mouse assessed as inhibition of tumor growth at 60 mg/kg/day, QD administered via oral gavage for 10 consecutive days. The class given is functional. The conditions noted are these: CCRF S-180, po, read-out: TGI. The gist of the method:
as §3

The test system of data set [9] is HepG2. Kind of data set: Antitumor activity against human HepG2 cells xenografted in Kunming mouse assessed as inhibition of tumor growth at 60 mg/kg/day, QD administered via oral gavage for 10 consecutive days. The class given is functional. The conditions noted are these: read-out: TGI. The gist of the method: as §3
Data set [10] deals with Mus musculus. Kind of data set: Toxicity in mouse S180 cells xenografted Kunming mouse assessed as body weight at 60 mg/kg/day, QD administered via oral gavage for 10 consecutive days measured on day 11 (reference value: 23.84 +/- 2.11g). The class given is organism-based, CCRF S-180. The conditions noted are these: in vivo. The gist of the method: as §3
In data set [11] the test system is Mus musculus. Nature of the data set: Toxicity in human HepG2 cells xenografted Kunming mouse assessed as body weight at 60 mg/kg/day, QD administered via oral gavage for 10 consecutive days measured on day 11 (reference value: 25 +/- 1.65g). The class given is organism-based. The conditions noted are these: in vivo. A digest of the protocol: as §3
In data set [12] the test system is Mus musculus. Nature of the data set: Toxicity in Kunming mouse xenografted with mouse EAC cells assessed as body weight at 60 mg/kg/day, QD administered via oral gavage for 10 consecutive days measured on day 11 (reference value: 19.52 +/- 1.17g). The conditions noted are these: in vivo. The class given is organism-based, Ehrlich.
Data set [13] in a line: Antitumor activity against mouse EAC cells xenografted in Kunming mouse assessed as survival time at 60 mg/kg/day, QD administered via oral gavage for 10 consecutive days days (reference value: 16.6 +/- 2.02days). The class given is functional, Ehrlich. A digest of the protocol: (§4)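 EAC cells were grown in RPMI-1640 with 10% heat-inactivated FBS and were kept as ascites by passaging 0.2 mL (2 × 10^6 cells) between mice. Kunming mice weighing 20 ± 2 g were used. Survival was followed by mortality. Mean survival time is the sum of each mouse's survival days divided by the number of mice. %ILS is the […].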

Data set [14] is described as follows: Antitumor activity against mouse EAC cells xenografted in Kunming mouse assessed as prolongation of survival time at 60 mg/kg/day, QD administered via oral gavage for 10 consecutive days days relative to untreated control. In kind it is functional. The conditions noted are these: Ehrlich. A digest of the protocol:
as §4

In data set [15] the test system is Rattus norvegicus. Kind of data set: Antitumor activity against DEN induced Sprague-Dawley rat hepatic tumor assessed as improvement of pathological changes at 50 mg/kg, po qd for 10 consecutive weeks by HE-staining based microscopic analysis. The class given is functional, organism-based. The gist of the method: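 Male SD rats (120~160 g) gavaged with DEN 8 mg/kg once daily, 6 days/week; DEN continued to week 16. From week 10, compound given orally at 50 mg·kg-1 once daily for 10 consecutive weeks; n = 12 per group. Similar parts of left liver lobe fixed in 4% polyformaldehyde, paraffin-embedded, sectioned, HE stained; histopathology viewed at ×200.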

Data set [16] concerns the target Telomerase reverse transcriptase (Homo sapiens, UniProt O14746). Kind of data set: Inhibition of telomerase in human MGC-803 cells after 24 hrs by TRAP-PCR-ELISA assay. The class given is cell-based. A digest of the protocol: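 Cells lysed in RIPA on ice for 30 min; extract incubated with TRAP mix at 25 °C for 30 min, then 35 PCR cycles. Products hybridized to DIG probe, captured on streptavidin, detected with peroxidase anti-DIG at 490 nm; mean±SD.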

For data set [17], the system named is HepG2. Kind of data set: Antitumor activity against human HepG2 cells xenografted in Kunming mouse assessed as tumor weight at 60 mg/kg/day, QD administered via oral gavage for 10 consecutive days (reference value: 1.93 +/- 0.20g).

Calls of active or inactive are those of the source. No cut-off for these calls is given here.

Chain of Telomerase reverse transcriptase (O14746 whole entry): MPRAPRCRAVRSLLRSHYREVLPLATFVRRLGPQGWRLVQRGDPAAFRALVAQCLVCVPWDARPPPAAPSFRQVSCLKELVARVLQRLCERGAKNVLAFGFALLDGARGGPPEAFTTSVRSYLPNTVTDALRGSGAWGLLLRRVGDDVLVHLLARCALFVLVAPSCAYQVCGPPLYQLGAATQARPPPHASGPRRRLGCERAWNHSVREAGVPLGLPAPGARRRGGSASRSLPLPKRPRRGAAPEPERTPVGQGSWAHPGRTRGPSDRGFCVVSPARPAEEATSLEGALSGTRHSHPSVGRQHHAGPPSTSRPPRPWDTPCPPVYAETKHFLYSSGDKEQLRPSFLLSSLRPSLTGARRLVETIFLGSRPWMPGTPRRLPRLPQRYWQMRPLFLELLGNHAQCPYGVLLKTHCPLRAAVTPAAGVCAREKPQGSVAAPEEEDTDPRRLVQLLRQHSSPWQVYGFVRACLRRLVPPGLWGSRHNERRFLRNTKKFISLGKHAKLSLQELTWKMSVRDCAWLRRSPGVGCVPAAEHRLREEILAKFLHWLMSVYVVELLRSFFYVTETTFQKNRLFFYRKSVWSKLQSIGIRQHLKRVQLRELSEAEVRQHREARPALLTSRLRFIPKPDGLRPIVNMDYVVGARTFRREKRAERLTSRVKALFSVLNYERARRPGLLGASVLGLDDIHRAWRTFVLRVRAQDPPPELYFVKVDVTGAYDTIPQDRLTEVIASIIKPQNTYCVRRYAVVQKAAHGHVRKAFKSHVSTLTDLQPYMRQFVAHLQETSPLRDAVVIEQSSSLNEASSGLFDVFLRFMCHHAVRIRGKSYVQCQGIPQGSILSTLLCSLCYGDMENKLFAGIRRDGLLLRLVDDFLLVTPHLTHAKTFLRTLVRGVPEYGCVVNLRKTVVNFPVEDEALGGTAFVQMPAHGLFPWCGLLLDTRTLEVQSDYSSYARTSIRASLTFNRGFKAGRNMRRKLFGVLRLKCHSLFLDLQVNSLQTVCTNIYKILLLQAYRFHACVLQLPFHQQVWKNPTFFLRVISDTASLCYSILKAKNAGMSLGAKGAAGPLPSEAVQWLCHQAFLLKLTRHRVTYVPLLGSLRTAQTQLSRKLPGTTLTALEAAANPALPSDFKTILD

Regarding `CCCCN(CCCC)CC(=O)N1N=C(c2cc3ccccc3oc2=O)CC1c1ccccc1` (stereo not drawn), the IC50 in [1] is 4.87 µM; in data set [2] it was 3.37 µM; in data set [3], 2.96 µM; in data set [4], 2.45 µM; in [5], 1640 µM; in data set [6] it was 1620 µM. Also, the IC50 in [16] was 0.98 µM. The Activity in data set [7] stood at 1.01 g; in data set [10] it was 24.64 g; in data set [11], 27.11 g; in data set [12] it was 19.6 g; in data set [17], 1.04 g. In addition, the inhibition in vivo at 60 mg/kg/day in [8] was determined as 48.9%; in [9], 46.1%. The Survival in [13] worked out at 23.89 days. Also, the survival at 60 mg/kg/day in [14] was 43.9%. The result in data set [15] was Active.
In the case of `CC1=NN(C(=O)CN2CCCCC2)C(c2ccccc2O)C1` (stereo not drawn), the IC50 amounted to 5.89 µM in data set [1]; 33.1 µM in data set [2]; 4.31 µM in data set [3]; 3.02 µM in data set [4]; 1290 µM in [5]; 1800 µM in [6]. The midpoint of inhibition in [16], the IC50, lay at 4.63 µM. The Activity worked out at 1.1 g in [7]; 24.89 g in [10]; 26 g in data set [11]; 19.3 g in data set [12]; 1.17 g in data set [17]. In addition, the inhibition in vivo at 60 mg/kg/day was 44.4% in data set [8] and 39.4% in data set [9]. The Survival in data set [13] is 23.41 days. In addition, in [14], the survival at 60 mg/kg/day stood at 41%.
